Hits are enriched below; roughly 1.2% of the tested compounds scored in any of these assays.
Yeast superoxide: lowers age-related superoxide in aged yeast cells; S. cerevisiae aged cells, superoxide DHE fluorescence; hits give low values; superoxide response (% of plate mean), % at 10 µM; actives 0.18% (n = 330,000);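 active = superoxide response under a set limit, about three screen SD below normal, cut at about 65% in these data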;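 also: yeast aged for seven days with compound at 30 °C before DHE staining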
ASAP1 GAP inh: ASAP1 ArfGAP inhibition; Q9ULH1; ASAP1-stimulated ARF1 GTP hydrolysis, GDP FP detection; inhibition, % at 16.5 µM; actives 0.19% (n = 360,000); in the data active = inhibition above about 25%
ARFGAP1 inh: inhibits rat ARF GTPase activating protein 1. actives 0.26% (n = 360,000). inhibition, % at 16.5 µM. AID 651572. Arfgap1-stimulated ARF1 GTP hydrolysis, GDP FP detection. Q62848;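 active = inhibition above a per-plate limit, mean inhibition of low control wells plus 3 SD, cut at about 25% in these data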
Target sequence (Q62848 1-136 limits assumed): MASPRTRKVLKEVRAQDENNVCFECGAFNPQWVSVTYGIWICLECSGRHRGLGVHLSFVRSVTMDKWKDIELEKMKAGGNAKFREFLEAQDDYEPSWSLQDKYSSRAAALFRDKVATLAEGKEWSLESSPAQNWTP
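Material – truncated rat Arfgap1 GAP domain · Buffer or medium – HEPES-based buffer, pH 7.5 · Reagent – human ARF1(Δ1-17)-GTP substrate · Dosing – 16.5 µM single point, 1.26% DMSO · Schedule – GTP hydrolysis reaction 2 h at 25 °C · Technique – GDP detection by fluorescence polarization · Benchmarks – No-Arfgap1 wells (100%) versus DMSO full-reaction wells (0%) · Repeats – single replicate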
LANA-H2B inh: blocks KSHV LANA binding to histone H2A/H2B; cell-free LANA-H2A/H2B peptide, fluorescence polarization; inhibition, % (test concentration not listed); Q9QR71; actives 0.6% (n = 320,000); in the data active = inhibition mostly above about 10%, no sharp cut-off; inactive = mostly below about 6.7%
proCasp3 act: activators of human procaspase-3 | recombinant procaspase-3 D3A, Ac-DEVD-pNA absorbance 405 nm | actives 0.11% (n = 330,000) | activation, % at 8.5 µM | P42574;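 active = activation above the mean of all tested compounds plus 3 SD, cut at about 21% in these data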
Target sequence (P42574 whole entry D9A/D28A/D175A): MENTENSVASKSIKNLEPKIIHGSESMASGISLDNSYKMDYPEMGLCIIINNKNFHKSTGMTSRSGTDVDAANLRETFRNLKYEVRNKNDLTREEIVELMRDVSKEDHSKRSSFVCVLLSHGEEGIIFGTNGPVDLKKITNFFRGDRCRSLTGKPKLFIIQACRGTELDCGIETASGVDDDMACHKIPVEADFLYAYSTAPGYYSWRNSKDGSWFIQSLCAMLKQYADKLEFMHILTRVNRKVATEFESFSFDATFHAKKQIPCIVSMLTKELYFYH
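Assay system: Autoprocessing-dead procaspase-3 D3A mutant enzyme; also added: Ac-DEVD-pNA; doses: one concentration, 8.5 µM nominal, 0.8% DMSO; times: 1 h compound preincubation, 2 h substrate hydrolysis at 25 °C; technique: 405 nm absorbance of p-nitroaniline, reads at 0 and 120 min; measure: % activation between DMSO and enzyme-spiked controls; repeats: single replicate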
proCasp7 act: counter-screen: procaspase-7 (human) activation. P55210. recombinant procaspase-7, Ac-DEVD-pNA absorbance 405 nm; D23A/D198A/D206A triple mutant, cannot self-cleave; scale: DMSO 0, 5 µM enzyme 100. activation, % at 8.5 µM. actives 0.093% (n = 330,000);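 active = percent activation above the screen-wide mean plus 3 SD, cut at about 25% in these data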
Target sequence (P55210 whole entry D23A/D198A/D206A): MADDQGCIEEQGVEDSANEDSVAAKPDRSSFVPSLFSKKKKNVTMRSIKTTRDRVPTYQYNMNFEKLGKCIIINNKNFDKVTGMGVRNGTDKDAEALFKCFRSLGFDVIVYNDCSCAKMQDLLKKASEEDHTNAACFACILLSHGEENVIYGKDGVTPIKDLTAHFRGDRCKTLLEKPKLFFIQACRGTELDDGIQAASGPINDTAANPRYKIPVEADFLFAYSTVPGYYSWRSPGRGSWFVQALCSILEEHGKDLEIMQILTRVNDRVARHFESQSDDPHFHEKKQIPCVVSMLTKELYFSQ
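System: Procaspase-7 triple mutant (PC-7 D3A); measure: % activation from two-timepoint absorbance difference, scaled to controls; times: 1 h compound preincubation, 2 h substrate cleavage, 25 °C; also added: Ac-DEVD-pNA substrate, 400 µM as added; measured by: Epi-absorbance of released pNA at 405 nm, two timepoints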
Large screens that a line does not name were inactive; ! = not confirmed by another sample.

CC(C)OC(=O)CC(=O)c1sc2nc3c(cc2c1N)CN(C)CC3	LANA-H2B inh 74 (no result: ASAP1 GAP inh, ARFGAP1 inh)
CN(c1cccc(Cl)c1)S(=O)(=O)c1cccc(C(=O)NCc2ccncc2)c1	LANA-H2B inh 53
CCN=C1NC(c2ccc(C(F)(F)F)cc2)C(C(=O)OC)=C(C)N1Cc1ccccc1C(F)(F)F (stereo not drawn)	none (no result: Yeast superoxide, LANA-H2B inh, proCasp3 act, proCasp7 act)
CN1/C(=C\C=C2/SC(=S)N(CC(=O)O)C2=O)C(C)(C)c2ccccc21	none
CCSc1nc(=S)cc(C)[nH]1	Yeast superoxide 59
COc1cc(NC(=O)COc2ccccc2)c(OC)cc1NC(C)=O	LANA-H2B inh 14
Oc1[nH]c2ccccc2c1N=Nc1ccccc1	LANA-H2B inh 16
Cc1cc(C)c(NC(=O)CS)c(Cl)c1	LANA-H2B inh 18
O=S(=O)(Nc1nc2ccccc2nc1Nc1ccc2c(c1)OCO2)c1ccc(F)cc1	none (no result: LANA-H2B inh)
COc1ccccc1C(=O)NCC(=O)OC(C)C(=O)N(C)C1CCCCC1 (stereo not drawn)	LANA-H2B inh 19
CCc1ccc(OCC(=O)Nc2ccc(S(=O)(=O)N3CCCC3)cc2)c(Br)c1	none
Cc1ncc(CO)c(/C=N/NC(=O)c2cc3c(s2)CCCC3)c1O	proCasp3 act 31, proCasp7 act 26
COC(=O)CCCC1=CC2=C(c3ccccc3)C(=O)C(C)(OC(=O)C3CCCC3)C(=O)C2=CN1C1CC1 (stereo not drawn)	LANA-H2B inh 59
Cc1cc(NC(=O)CSc2n[nH]c(N)n2)no1	LANA-H2B inh active
Cc1oc2c(C)c3oc(=O)c(CCC(=O)N4C[C@H]5C[C@@H](C4)c4cccc(=O)n4C5)c(C)c3cc2c1C	LANA-H2B inh 35
Cc1cc(C)c(S(=O)(=O)Nc2ccc(C(N)=O)cc2)c(C)c1	none
O=C(NCC(=O)N(c1cccnc1)C(C(=O)NC1CCCCC1)c1cccnc1)c1ccco1 (stereo not drawn)	LANA-H2B inh 14
CCn1ncc(C2=NOC(C(=O)NCc3ccc(Cl)cc3)C2)c1C (stereo not drawn)	LANA-H2B inh 58
Nc1[nH]c(C(=O)c2ccccc2)c(-c2ccccc2)c1C(=O)NCCc1c[nH]c2ccccc12	none (no result: Yeast superoxide, LANA-H2B inh, proCasp3 act, proCasp7 act)
O=C(O)c1ccccc1C(=O)N1CCN(S(=O)(=O)c2cccc(C(F)(F)F)c2)CC1	LANA-H2B inh 43
O=C(COc1ccc(Br)cc1CO)Nc1ccc(S(=O)(=O)N2CCCCC2)cc1	LANA-H2B inh active
COC(=O)C1=C(C)N(Cc2ccc(C(F)(F)F)cc2)C(=NCc2ccccc2)NC1c1ccccc1 (stereo not drawn)	none (no result: Yeast superoxide, LANA-H2B inh, proCasp3 act, proCasp7 act)
CCn1c(SCC(=O)Nc2cc(OC)c(OC)c(OC)c2)nnc1-c1cccs1	none
CCCS(=O)(=O)NC(=O)C1(C)CCCN(C(=O)c2ccccc2F)C1 (stereo not drawn)	none (no result: Yeast superoxide, LANA-H2B inh, proCasp3 act, proCasp7 act)
CC(C)C(=O)Nc1ccc2c(c1)C(=O)NC2=O	none
CCCCOn1c(C)c(C(C)=O)c2c3no[n+]([O-])c3ccc21	LANA-H2B inh 13
OC(c1ccccc1)(c1nc(/C=C/c2ccccc2)cs1)C(F)(F)F (stereo not drawn)	none (no result: Yeast superoxide, LANA-H2B inh, proCasp3 act, proCasp7 act)
O=C(NCc1ccco1)C1CCC(N2C(=O)c3ccccc3C2=O)CC1 (stereo not drawn)	LANA-H2B inh 23
Cc1cc(C)cc(-n2ccnc2SCC(=O)c2c(N)n(C3CC3)c(=O)[nH]c2=O)c1	none
COc1ccccc1Oc1ccc2c(c1)C(=O)N(c1ccc(O)cc1)C2=O	none
CN(C)CCNC(=O)C(=O)C1C(=O)Nc2ccccc21 (stereo not drawn)	none
COc1cc(/C=N/NC(=O)C(NC(=O)c2ccccc2)c2n[nH]c(=O)c3ccccc23)ccc1OCC(N)=O (stereo not drawn)	LANA-H2B inh 22
COc1ccccc1CNC(=O)CCC(=O)Nc1nnc(C)s1	none
CC(=O)Oc1ccccc1-c1nc(C)nc(N(C)C(C)=O)n1	LANA-H2B inh 44
COc1ccc(NC(=O)CSc2cn[nH]n2)c(OC)c1	LANA-H2B inh 34
N#Cc1ccc(S(=O)(=O)N2CCCc3nc(-c4ccccc4)ccc32)cc1	none (no result: Yeast superoxide, LANA-H2B inh, proCasp3 act, proCasp7 act)
CCCCN(C(=O)CCCc1nc2ccccc2s1)c1c(N)n(CC(C)C)c(=O)[nH]c1=O	LANA-H2B inh 176
CN(C)CCCN1c2ccccc2Sc2ccc(Cl)cc21	LANA-H2B inh 2.8!
CC1(C2CC2)NC(=O)N(CC(=O)Nc2ccc(C(F)(F)F)cc2)C1=O (stereo not drawn)	LANA-H2B inh 12
COc1ccc(-c2cc3nc4c(c(N5CCC6(CC5)OCCO6)n3n2)CCC4)cc1	none
CN(Cc1ccccc1)c1nc2c(c(=O)[nH]c(=O)n2C)n1Cc1ccccc1	none
COc1ccc(/C(N)=N/OC(=O)N2CCOCC2)cc1	LANA-H2B inh 14
CCN(CC(=O)Nc1ccc2c(c1)OCCO2)S(=O)(=O)c1ccc(F)cc1	none
C=CC[C@@H](CC(=O)NCCO)C(=O)N[C@H](COC(=O)[C@@H](CC=C)Cc1ccc(F)cc1)Cc1c[nH]c2ccccc12	LANA-H2B inh active
COC(=O)C1=C(C)N(Cc2ccccc2C(F)(F)F)C(=NCc2ccc(OC)cc2)NC1c1ccccc1C(F)(F)F (stereo not drawn)	none (no result: Yeast superoxide, LANA-H2B inh, proCasp3 act, proCasp7 act)
COc1ccc(S(=O)(=O)N2CCC(C(=O)NC3CCCC3)CC2)cc1C	none
CN(C)c1ccc(/C=N/NC(=S)NCc2ccccc2)cc1	proCasp3 act 90, proCasp7 act 32
COc1ccc(N2C(=O)c3ccc(C(=O)Nc4ccccc4O)cc3C2=O)cc1	LANA-H2B inh 15
Cc1ccc(C2=NNC(=O)C(c3c[nH]c4ccccc34)C2)cc1 (stereo not drawn)	none
CC(=O)Nc1ccc(S(=O)(=O)NC2=C(N3CCN(Cc4ccccc4)CC3)C(=O)c3ccccc3C2=O)cc1	LANA-H2B inh active
CNc1nc(-c2ccccc2)c2sccc2n1	none (no result: Yeast superoxide, LANA-H2B inh, proCasp3 act, proCasp7 act)
CCc1ccc(NC(=O)C(C)Nc2ccc(S(=O)(=O)NC(C)=O)cc2)cc1 (stereo not drawn)	LANA-H2B inh 15
CCCCN(C(=O)C(C)N1C(=O)c2ccccc2C1=O)c1c(N)n(CC(C)C)c(=O)[nH]c1=O (stereo not drawn)	LANA-H2B inh 14
COC(=O)c1ccccc1-c1c2ccc(=N)cc-2oc2cc(N)ccc12	LANA-H2B inh 192
COc1ccc(/C=N/NC(=O)c2ccc(Cl)c(S(N)(=O)=O)c2)cc1OCC(N)=O	none
O=C(C[n+]1ccc2ccccc2c1)Nc1cc(C(F)(F)F)ccc1Cl	Yeast superoxide 59
